FN deposition inh: fibronectin deposition inhibition. AH1F fibroblasts, Alexa488-fibronectin deposition fluorescence, overnight. hit rate 0.086% among 350,000. inhibition, % at 12.6 µM;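 active = mean inhibition across replicates of 30% or more, regardless of how many single replicates reach that level; inconclusive = mean under 30% yet at least half of replicates reach 30%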;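 also: positive control wells lacked labelled fibronectin entirely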
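Material – AH1F fibroblast monolayer, labelled fibronectin deposition · Reagent – labelled fibronectin 24 nM · Timing – 1 h adhesion, overnight exposure · Measured by – fluorescence at 485 nm excitation, 525 nm emission · Read-out – inhibition of fibronectin deposition signal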
PGC1a acetyl inh: modulators of PGC1a acetylation | inhibition, % at 15.6 µM | AID 651687 | U2OS PGC1a acetylation, AlphaScreen anti-acetyl-lysine; with virally co-expressed GCN5 acetyltransferase | hit rate 0.17% among 350,000;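 active = every replicate shows inhibition of at least 40%; inconclusive = mean inhibition at least 40% but some replicate below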;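 also: 0% = neutral control wells and 100% = positive control wells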
DENV2 CPE: protects cells from dengue virus 2 cytopathic effect; DENV2-infected cells, cytopathic effect rescue, plate reader; CPE inhibition, % at 9.99 µM; hit rate 1.7% among 350,000; AID 651640; in the data active = CPE inhibition above about 20%, passing the limit was not always enough; inconclusive = no clear call, values can overlap the other calls; tested in BHK-21 cells;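 also: 0% = median of neutral control wells and 100% = median of positive control wells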
PglD DTNB: inhibitors of Campylobacter jejuni PglD acetyltransferase; purified PglD enzyme, DTNB colorimetric CoA detection; inhibition, % at 12.5 µM; hit rate 0.098% among 360,000; AID 602405; in the data active = inhibition above about 16%, passing the limit was not always enough; inconclusive = no clear call, values can overlap the other calls
Env fusion inh: HIV envelope-mediated fusion inhibition | HeLa-JRFL Env/CEM21 cell fusion, luciferase | inhibition, % at 12.3 µM | hit rate 1.1% among 360,000 | AID 651610;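 active = mean replicate inhibition score of at least 50 and every replicate individually at or above 50; inconclusive = only one of the two criteria met; inactive = mean below 50 and not all replicates reaching 50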;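 also: 0% = plate neutral controls and 100% = maraviroc near 300 nM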
Ecoli rRNA inh: selective bacterial rRNA inhibition in E. coli | GFP signal change (wild-type ribosome), % (no concentration beside the values) | hit rate 1.6% among 350,000 | AID 720706 | E. coli WT GFP vs humanized-ribosome RFP mutants, fluorescence, 24 h; stronger effect = lower value; DMSO median 0, no signal -100;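 active = significant combined selectivity score with lowered wild-type GFP, culture density cut under 30%, mutant RFP and density less affected; inactive = any of these conditions unmet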
Numbers without * were called inactive; ? = inconclusive; · = no result shown; [ ] = another dose, or the depositor's remark. This is a sample that favours compounds with a hit; in the whole collection about 3.5% have one here.

SMILES	FN deposition inh	PGC1a acetyl inh	DENV2 CPE	PglD DTNB	Env fusion inh	Ecoli rRNA inh
COc1cc(OC)c(C(=O)NCC(c2cccs2)N(C)C)cc1OC (stereo not drawn)	·	-14	·	·	·	·
C[C@@H]1CN([C@H](C)CO)C(=O)c2cc(-c3cccnc3)cnc2O[C@@H]1CN(C)C(=O)c1ccccc1F	·	0	2	-2	7[16.7 µM]	8
Cc1cccc(C)c1N(CC(O)Cn1c2ccccc2c2ccccc21)S(C)(=O)=O (stereo not drawn)	13	-9	·	-1	84*	·
COC(=O)C1=CN(C(C)c2ccccc2)C=C(C(=O)OC)C1c1cc(OC)c(OC)c(OC)c1 (stereo not drawn)	-4	-8	7	3	11	-22*
COc1ccc(C(=O)/C=C/C(=O)N(Cc2ccccc2)C(C(=O)NC2CCCCC2)c2ccncc2)c(O)c1 (stereo not drawn)	-3	-5	41*	2	·	-13
CC(C)CC(NS(=O)(=O)c1ccc2c(c1)oc(=O)n2C)C(=O)NC1CCCc2ccccc21 (stereo not drawn)	4	-2	-6	4	58*	2
C[C@H](CO)N1C[C@H](C)[C@@H](CN(C)C(=O)C2CC2)Oc2cc(C#CC3CCCC3)ccc2S1(=O)=O	·	11	-5	6	-5[16.7 µM]	-5
CCOC(=O)c1c(NC(=O)CSc2nnnn2C)sc(C)c1-c1ccc(C)cc1	-3	-9	·	-1	81*	·
O=C(Nc1ccc(N2CCOCC2)cc1)c1ccc([N+](=O)[O-])o1	13	·	-5	5	-289	-19*
Cc1noc(C)c1NC(=O)Nc1ccc2c(c1)C(=O)N([C@@H](C)CO)C[C@@H](C)[C@H](CN(C)C(=O)Nc1ccccc1)OCCCC[C@H](C)O2	-1	-2	-11	0	-1[16.7 µM]	1
COc1ccc([C@@H]2[C@@H]3C(=O)N(C(C)(C)C)C(=O)[C@@H]3[C@]3(CC(C)C)C(=O)N(c4cccc(Br)c4)C(=O)N23)cc1	-9	3	18	-3	90*	9
CCCC(=O)Nc1ccc2c(c1)OC[C@@H](C)N(Cc1ccccc1F)C[C@@H](C)[C@@H](OC)CN(C)C2=O	6	9	-8	-2	·	-3
Cc1ccc(N(CC(O)Cn2c3ccccc3c3ccccc32)S(C)(=O)=O)cc1 (stereo not drawn)	·	-8	-5	-1	·	-30
Cc1noc(C)c1S(=O)(=O)Nc1ccc2c(c1)C(=O)N([C@@H](C)CO)C[C@@H](C)[C@H](CN(C)C(=O)Nc1ccccc1)OCCCC[C@@H](C)O2	-13	-1	97*	11	-20[16.7 µM]	-3
O=C1Nc2ccccc2/C1=C/c1ccccc1F	-2	2	-6	2	-3	-29*
Cc1cccc(N(C(=O)Cc2cccs2)C(C(=O)NC2CCCC2)c2ccncc2)c1 (stereo not drawn)	0	3	-4	2	21	4
N/C(=N\OC(=O)Cc1ccccc1)c1ccccc1Cl	4	·	-4	·	-63	-17*
CC12CCC3C(CCC4CC(O)CCC43C)C1CC(O)C2 (stereo not drawn)	12	-1	4	11	-14	-28*
COCC(=O)N1CCCCN2[C@H](C1)[C@H](c1ccc(C#Cc3ccccc3)cc1)[C@@H]2CO	·	-6	40*	-1	·	7
O=C(Cc1ccccn1)NCC[C@@H]1CC[C@@H](NC(=O)CN2CCOCC2)[C@H](CO)O1	-9	-11	4	4	18[16.7 µM]	0
C[C@H]1CN([C@@H](C)CO)C(=O)c2cc(NS(=O)(=O)c3ccc(Cl)cc3)ccc2O[C@@H]1CN(C)CC1CC1	·	-9	-8	0	-11[16.7 µM]	3
C[C@@H]1CN([C@H](C)CO)C(=O)c2cccc(NC(=O)Nc3ccccc3)c2O[C@H]1CN(C)Cc1ccc2c(c1)OCO2	·	-11	-3	3	·	-10
CC(C)NC(=O)N1CC[C@@H]2[C@@H](CO)N(C)c3ccc(Br)cc3[C@@H]21	-20	-11	16	-1	·	-3
OC[C@@H]1[C@@H](c2ccccc2)C2(CN(Cc3cccnc3)C2)N1Cc1ccncc1	-3	8	2	·	·	4
CO[C@@H]1CC[C@H]2CCN(C)C(=O)[C@@H](C)[C@H](OC)CN(C)C(=O)c3cccc(C#N)c3OC[C@@H]1O2	1	3	-2	1	4[16.7 µM]	0
SMILES	FN deposition inh	PGC1a acetyl inh	DENV2 CPE	PglD DTNB	Env fusion inh	Ecoli rRNA inh
CC1=C(C(=O)NC2CCCc3c2cnn3-c2cccc(C)c2C)OCCO1 (stereo not drawn)	6	-3	?	4	·	-2
Cc1cccc(S(=O)(=O)N2CCCCN3[C@H](C2)[C@H](c2ccc(C#CC(C)C)cc2)[C@@H]3CO)c1	·	0	-8	11	·	5
CC(=O)c1cc(C#N)c(SCCC(C)C)nc1C	·	4	-7	-2	·	-14
CC(=O)Nc1ccc2c(c1)C(=O)N(C)[C@H]1CC[C@H](CC(=O)Nc3cn(C)nc3C)O[C@@H]1CO2	-6	-7	·	·	-3[16.7 µM]	4
Cn1c(=O)c2c(ncn2Cc2ccc(Cl)c(Cl)c2)n(C)c1=O	-10	·	·	4	66*	·
Cc1ccccc1CSCC(=O)Nc1ccccc1Br	-5	·	-4	5	7	-23*
CNC[C@@H]1Oc2ncc(C#Cc3ccccc3F)cc2C(=O)N([C@@H](C)CO)C[C@@H]1C	5	6	·	·	-9[16.7 µM]	6
CCCNC(=O)C[C@@H]1CC[C@@H]2[C@@H](COc3ccc(NC(=O)c4cc(F)cc(F)c4)cc3C(=O)N2C)O1	14	-3	3	0	-4[16.7 µM]	1
C[C@@H]1CN([C@H](C)CO)C(=O)c2cc(NS(C)(=O)=O)ccc2O[C@@H](C)CCCCO[C@@H]1CN(C)S(=O)(=O)c1ccc(F)cc1	·	0	19	1	6[16.7 µM]	-5
CCn1c2ccccc2c2cc(CNCc3ccc(OC)cc3OC)ccc21	3	·	-12	·	56*	-53
COc1ccc(NC(=O)Nc2ccc3c(c2)C(=O)N([C@H](C)CO)C[C@H](C)[C@H](CN(C)Cc2ccc(C(=O)O)cc2)OCCCC[C@H](C)O3)cc1	·	10	?	-1	8[16.7 µM]	-1
CCCC(=O)Nc1ccc2c(c1)C(=O)N(C)C[C@@H](OC)[C@@H](C)CN(Cc1ccc(-c3ccccn3)cc1)[C@H](C)CO2	-6	-4	27*	2	·	-4
N#C/C(=C\c1ccncc1)c1nc2ccccc2o1	1	-3	4	6	-14	2
C[C@H]1CN([C@@H](C)CO)S(=O)(=O)c2ccc(C3=CCCCC3)cc2O[C@@H]1CN(C)S(=O)(=O)c1ccc(F)cc1	·	-12	-4	-4	27[16.7 µM]	-3
Cc1ccc(C(=O)NCC(=O)NCC(c2cccs2)N2CCOCC2)cc1C (stereo not drawn)	0	19	93*	-4	-3	3
